pEC50, pIC50: −log10 of the molar value.
How the values were obtained:
[1] = Selectivity ratio of IC50 for inhibition of human HSP60 expressed in Escherichia coli Rosetta 2(DE3)/human HSP10 expressed in Rosetta 2(DE3) pLysS cells to IC50 for inhibition of Escherichia coli GroEL expressed in Escherichia coli DH5alpha/Escherichia coli GroES expressed in Escherichia coli BL21 (DE3)
Method in brief: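 Ratio of IC50s from two analogous chaperonin-mediated refolding assays: human HSP60/10 and E. coli GroEL/ES each refold denatured malate dehydrogenase (dMDH). Refolding is followed through the recovered MDH enzymatic activity in a coupled read-out. IC50s come from dose-response testing. GroEL subunits are at 700 nM in the GroEL/ES assay.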

[2] = tested on: Mycobacterium tuberculosis; test: Antitubercular activity against Mycobacterium tuberculosis H37Rv after 5 days at 200 uM relative to control; type: functional; settings: 120 h
Method in brief: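 M. tuberculosis grown in liquid culture with compound at a fixed 200 μM for 5 days. Growth inhibition expressed as percent of control.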

[3] = target: T1, Tyrosine-protein phosphatase non-receptor type 2 (Homo sapiens, UniProt P17706); test: Inhibition of human PTPN2 expressed in Escherichia coli Rosetta 2 (DE3) using pNPP as substrate after 45 mins by spectrophotometric method
T1 sequence (P17706 whole entry): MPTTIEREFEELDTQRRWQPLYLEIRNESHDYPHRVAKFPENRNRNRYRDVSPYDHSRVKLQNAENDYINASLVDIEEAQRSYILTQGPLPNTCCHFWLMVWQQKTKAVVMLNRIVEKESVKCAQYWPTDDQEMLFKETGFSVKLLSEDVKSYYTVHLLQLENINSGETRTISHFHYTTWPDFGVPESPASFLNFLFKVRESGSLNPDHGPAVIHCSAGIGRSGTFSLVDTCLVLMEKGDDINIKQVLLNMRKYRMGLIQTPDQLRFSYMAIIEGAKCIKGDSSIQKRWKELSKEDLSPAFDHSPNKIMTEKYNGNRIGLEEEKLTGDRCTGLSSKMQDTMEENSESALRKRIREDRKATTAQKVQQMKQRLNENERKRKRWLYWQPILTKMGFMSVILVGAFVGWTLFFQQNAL

E. coli GroEL/ES [4] = target: T2, E. coli GroEL/ES (Escherichia coli, UniProt P0A6F5); test: Inhibition of Escherichia coli GroEL expressed in Escherichia coliDH5alpha/Escherichia coli GroES expressed in Escherichia coli BL21 (DE3) assessed as reduction in GroEL/GroES-mediated denatured pig heart mitochondrial MDH refolding by measuring MDH enzyme activity using sodium mesoxalate as substrate after 20 to 40 mins by spectrometric analysis
T2 sequence (P0A6F5 whole entry, looked up): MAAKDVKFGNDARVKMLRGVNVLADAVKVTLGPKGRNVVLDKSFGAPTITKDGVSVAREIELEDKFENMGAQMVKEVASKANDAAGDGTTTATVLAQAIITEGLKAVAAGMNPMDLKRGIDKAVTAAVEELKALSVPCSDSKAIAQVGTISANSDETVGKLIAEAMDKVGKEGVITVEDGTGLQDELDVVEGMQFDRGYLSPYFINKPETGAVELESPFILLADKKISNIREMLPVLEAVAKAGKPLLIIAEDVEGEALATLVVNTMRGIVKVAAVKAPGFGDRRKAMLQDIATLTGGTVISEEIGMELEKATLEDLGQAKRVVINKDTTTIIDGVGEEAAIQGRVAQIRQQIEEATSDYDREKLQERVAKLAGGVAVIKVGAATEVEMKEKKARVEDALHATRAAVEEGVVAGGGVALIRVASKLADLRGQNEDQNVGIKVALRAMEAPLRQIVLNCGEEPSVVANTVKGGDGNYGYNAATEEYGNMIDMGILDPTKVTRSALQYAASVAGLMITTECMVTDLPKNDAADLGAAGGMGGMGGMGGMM

[5] = Selectivity index, ratio of IC50 for human PTPN1 to IC50 for Mycobacterium tuberculosis PtpB
[6] = target: T3, Phosphotyrosine protein phosphatase (Mycobacterium tuberculosis, UniProt A0A045ISB3); test: Inhibition of Mycobacterium tuberculosis His-tagged PtpB expressed in Escherichia coli Rosetta 2 (DE3) using pNPP as substrate after 30 mins by spectrophotometric method
T3 sequence (A0A045ISB3 whole entry): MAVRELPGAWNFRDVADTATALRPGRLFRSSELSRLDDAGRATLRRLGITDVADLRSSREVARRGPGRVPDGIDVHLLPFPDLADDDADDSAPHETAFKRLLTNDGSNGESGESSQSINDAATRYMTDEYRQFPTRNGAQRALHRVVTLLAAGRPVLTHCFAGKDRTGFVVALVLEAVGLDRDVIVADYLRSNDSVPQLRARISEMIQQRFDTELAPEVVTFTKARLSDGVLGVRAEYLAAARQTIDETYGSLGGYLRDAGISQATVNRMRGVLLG

[7] = target: T4, Tyrosine-protein phosphatase non-receptor type 5 (Homo sapiens, UniProt P54829); test: Inhibition of human PTPN5 expressed in Escherichia coli Rosetta 2 (DE3) using pNPP as substrate after 45 mins by spectrophotometric method
T4 sequence (P54829 whole entry): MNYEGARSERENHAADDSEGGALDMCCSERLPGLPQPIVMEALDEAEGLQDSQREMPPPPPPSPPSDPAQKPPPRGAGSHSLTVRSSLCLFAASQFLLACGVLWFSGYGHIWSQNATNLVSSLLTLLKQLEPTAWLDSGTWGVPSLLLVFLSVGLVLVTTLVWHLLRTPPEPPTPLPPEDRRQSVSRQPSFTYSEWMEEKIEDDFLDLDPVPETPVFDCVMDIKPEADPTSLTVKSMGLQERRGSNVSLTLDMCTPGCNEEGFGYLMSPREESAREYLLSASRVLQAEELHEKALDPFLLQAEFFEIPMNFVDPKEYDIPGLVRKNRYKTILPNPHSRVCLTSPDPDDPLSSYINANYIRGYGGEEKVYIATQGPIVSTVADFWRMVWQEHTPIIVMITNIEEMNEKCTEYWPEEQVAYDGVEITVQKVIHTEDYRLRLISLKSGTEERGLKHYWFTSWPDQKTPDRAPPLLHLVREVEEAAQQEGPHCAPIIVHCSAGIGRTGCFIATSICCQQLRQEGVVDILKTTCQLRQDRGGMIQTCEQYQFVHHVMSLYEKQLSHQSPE

HSP60/HSP10 = HSP60/HSP10 (Homo sapiens, UniProt P10809); test: Inhibition of human HSP60 expressed in Escherichia coli Rosetta 2(DE3)/human HSP10 expressed in Escherichia coli Rosetta 2(DE3) pLysS cells assessed as reduction in HSP60/HSP10-mediated denatured pig heart mitochondrial MDH refolding by measuring MDH enzyme activity using sodium mesoxalate as substrate after 40 to 60 mins by spectrometric analysis
Sequence of HSP60/HSP10 (P10809 whole entry): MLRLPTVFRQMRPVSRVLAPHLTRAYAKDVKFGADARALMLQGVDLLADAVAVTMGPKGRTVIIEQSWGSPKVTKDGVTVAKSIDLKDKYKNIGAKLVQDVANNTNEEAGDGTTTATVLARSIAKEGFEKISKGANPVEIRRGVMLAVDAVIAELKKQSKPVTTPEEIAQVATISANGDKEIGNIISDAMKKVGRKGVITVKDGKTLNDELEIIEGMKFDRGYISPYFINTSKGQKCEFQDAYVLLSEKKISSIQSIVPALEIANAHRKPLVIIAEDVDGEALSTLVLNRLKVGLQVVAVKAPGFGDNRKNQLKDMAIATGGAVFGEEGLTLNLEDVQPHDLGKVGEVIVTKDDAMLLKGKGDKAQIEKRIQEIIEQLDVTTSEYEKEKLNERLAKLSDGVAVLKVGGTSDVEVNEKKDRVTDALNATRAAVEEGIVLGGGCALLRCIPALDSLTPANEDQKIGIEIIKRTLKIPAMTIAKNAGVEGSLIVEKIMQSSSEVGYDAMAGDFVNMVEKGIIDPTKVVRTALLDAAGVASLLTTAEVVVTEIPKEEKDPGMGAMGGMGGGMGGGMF
Sequence of HSP60/HSP10 (P61604 whole entry, further chain): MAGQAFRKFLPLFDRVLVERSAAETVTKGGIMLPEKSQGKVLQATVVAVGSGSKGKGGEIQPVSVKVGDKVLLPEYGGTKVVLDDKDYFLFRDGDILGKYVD

[8] = tested on: Mycobacterium tuberculosis; test: Antitubercular activity against Mycobacterium tuberculosis H37Rv after 5 days; type: functional, organism-based; settings: 120 h
[9] = target: T5, Tyrosine-protein phosphatase non-receptor type 1 (Homo sapiens, UniProt P18031); test: Inhibition of human PTPN1 expressed in Escherichia coli Rosetta 2 (DE3) using pNPP as substrate after 45 mins by spectrophotometric method
T5 sequence (P18031 whole entry): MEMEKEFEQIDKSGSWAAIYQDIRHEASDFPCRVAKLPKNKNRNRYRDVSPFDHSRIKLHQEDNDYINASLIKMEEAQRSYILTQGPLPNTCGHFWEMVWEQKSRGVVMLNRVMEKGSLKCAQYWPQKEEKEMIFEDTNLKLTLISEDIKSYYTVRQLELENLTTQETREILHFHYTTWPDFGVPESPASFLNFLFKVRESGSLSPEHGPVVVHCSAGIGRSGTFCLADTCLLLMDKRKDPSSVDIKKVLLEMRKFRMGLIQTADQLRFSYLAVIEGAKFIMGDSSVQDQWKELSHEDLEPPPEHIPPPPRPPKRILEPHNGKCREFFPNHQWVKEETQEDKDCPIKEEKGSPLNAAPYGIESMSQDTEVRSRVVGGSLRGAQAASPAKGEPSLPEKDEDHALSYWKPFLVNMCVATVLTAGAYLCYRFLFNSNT

E. coli GroEL/ES [10] = target: T2, E. coli GroEL/ES; test: Inhibition of Escherichia coli GroEL expressed in Escherichia coli DH5alpha/Escherichia coli GroES expressed in Escherichia coli BL21 (DE3) assessed as reduction in GroEL/GroES-mediated denatured rhodanese refolding by measuring rhodanese enzyme activity after 45 mins by Fe(SCN)3 dye based spectrometric analysis
[11] = Cytotoxicity against human HEK293 cells assessed as reduction in cell viability after 48 hrs by Alamar blue assay; type: cell-based
Method in brief: (§1)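 Alamar Blue viability read-out. Human liver (THLE-3) and kidney (HEK 293) cells incubated with compound for 48 h. Tested in dose-response to derive CC50.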

[12] = target: T6, Malate dehydrogenase, mitochondrial (Sus scrofa, UniProt P00346); test: Inhibition of refolded pig heart mitochondrial MDH preincubated with Escherichia coli GroEL/GroES for 45 mins using sodium mesoxalate as substrate followed by compound addition and measured after 20 to 30 mins by spectrometric analysis
T6 sequence (P00346 whole entry): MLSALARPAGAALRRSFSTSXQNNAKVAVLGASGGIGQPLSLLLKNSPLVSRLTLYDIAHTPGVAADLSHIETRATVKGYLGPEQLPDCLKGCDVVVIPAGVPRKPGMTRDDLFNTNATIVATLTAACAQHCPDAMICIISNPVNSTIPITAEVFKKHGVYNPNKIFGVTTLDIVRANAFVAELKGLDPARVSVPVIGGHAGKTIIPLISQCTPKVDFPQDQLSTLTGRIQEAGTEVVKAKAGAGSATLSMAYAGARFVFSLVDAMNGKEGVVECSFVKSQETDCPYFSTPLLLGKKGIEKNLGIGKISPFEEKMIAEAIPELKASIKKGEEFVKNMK

[13] = Inhibition of refolded rhodanese (unknown origin) preincubated with Escherichia coli GroEL/GroES for 60 mins by measuring rhodanese enzyme activity followed by compound addition by Fe(SCN)3 dye based spectrometric analysis; parameters: species or system Homo sapiens
[14] = Cytotoxicity against human THLE3 cells assessed as reduction in cell viability after 48 hrs by Alamar blue assay; type: cell-based; method in brief: as §1

Row | SMILES | Ratio IC50 [1] | inhibition at 200 µM [2] | pIC50 [3] | pIC50 (E. coli GroEL/ES [4]) | Ratio IC50 [5] | pIC50 [6] | pIC50 [7] | pIC50 (HSP60/HSP10) | pEC50 [8] | pIC50 [9] | pIC50 (E. coli GroEL/ES [10]) | CC50 at 48 h [11] | pIC50 [12] | pIC50 [13] | CC50 at 48 h [14]
1 | N#Cc1ccc(S(=O)(=O)Nc2ccc(-c3nc4cc(NS(=O)(=O)c5ccc(C#N)cc5)ccc4o3)cc2)cc1 | 1.4 | 95% | 4.46 | 4.46 | 2.3 | 4.92 | 4.57 | 4.31 | 4.37 | 4.43 | – | – | – | – | –
2 | NCc1ccc(S(=O)(=O)Nc2ccc3oc(-c4ccc(NS(=O)(=O)c5ccc(Cl)s5)cc4)nc3c2)cc1 | 8 | 91% | 4.21 | 5.34 | 9.5 | 5.36 | 4.21 | 4.43 | 4.23 | 4.38 | – | – | – | – | –
3 | O=S(=O)(Nc1ccc(-c2nc3cc(NS(=O)(=O)c4ccccc4O)ccc3o2)cc1)c1ccccc1O | 2.3 | 79% | 4.41 | 5.11 | 10 | 5.64 | 4.60 | 4.74 | 4.20 | 4.64 | – | – | – | – | –
4 | O=S(=O)(Nc1ccc2oc(-c3ccc(NS(=O)(=O)c4ccc(Cl)s4)cc3)nc2c1)c1ccccc1 | 1.6 | 72% | 4.55 | 5.25 | 1.6 | 5.06 | 4.62 | 5.05 | 4.40 | 4.85 | – | – | – | – | –
5 | NCc1ccc(S(=O)(=O)Nc2ccc(-c3nc4cc(NS(=O)(=O)c5ccc(Cl)s5)ccc4o3)cc2)cc1 | 37 | 94% | 4.04 | – | 6.2 | 5.04 | 4.12 | 4.32 | 4.59 | 4.25 | – | – | – | – | –
6 | C=Cc1ccc(S(=O)(=O)Nc2ccc(-c3nc4ccccc4o3)cc2)cc1 | – | 73% | 4.48 | 4.04 | – | 4.28 | 4.51 | < 4.00 | < 3.70 | 4.33 | 3.78 | > 100 µM | < 4.20 | < 4.00 | 82 µM
7 | O=S(=O)(Nc1ccc(-c2nc3ccccc3o2)cc1)c1ccc(Cl)s1 | – | 70% | 4.14 | 4.28 | – | 4.49 | 4.19 | 4.51 | 3.73 | 4.20 | 3.81 | > 100 µM | < 4.20 | < 4.00 | 85 µM
8 | COc1cccc(S(=O)(=O)Nc2ccc3oc(-c4ccccc4)nc3c2)c1 | – | 83% | 4.06 | < 4.00 | – | < 4.00 | 4.36 | < 4.00 | 3.79 | 4.07 | 3.66 | 63 µM | < 4.20 | < 4.00 | 37 µM
9 | Cc1ccccc1S(=O)(=O)Nc1ccc(-c2nc3ccccc3o2)cc1 | – | 58% | 4.30 | 4.12 | – | 4.42 | 4.49 | 4.07 | 3.75 | 4.28 | 3.95 | > 100 µM | < 4.20 | < 4.00 | 86 µM
10 | CCc1ccc(S(=O)(=O)Nc2ccc(-c3nc4ccccc4o3)cc2)cc1 | – | 82% | 4.44 | 4.04 | – | 4.34 | 4.51 | < 4.00 | 3.82 | 4.43 | 3.76 | 82 µM | < 4.20 | < 4.00 | 77 µM
11 | O=S(=O)(Nc1ccc2oc(-c3ccccc3)nc2c1)c1ccc(Cl)s1 | – | 71% | 4.14 | < 4.00 | – | 4.27 | 4.36 | 4.15 | < 3.70 | 4.12 | 3.63 | > 100 µM | < 4.20 | < 4.00 | 43 µM
12 | O=[N+]([O-])c1cc(S(=O)(=O)Nc2ccc(-c3nc4ccccc4o3)cc2)ccc1Cl | – | 52% | 4.21 | 4.70 | – | 4.46 | 4.34 | 4.77 | 3.71 | 4.42 | 4.36 | 85 µM | < 4.20 | < 4.00 | 24 µM
13 | O=S(=O)(Nc1ccc(-c2nc3ccccc3o2)cc1)c1ccc(F)c(C(F)(F)F)c1 | – | 77% | 4.44 | 4.47 | – | 4.44 | 4.37 | 4.55 | < 3.70 | 4.40 | 3.95 | 82 µM | < 4.20 | < 4.00 | 72 µM

— ChEMBL document CHEMBL4387722
